# Reference: ChEMBL document CHEMBL1121371, “Antihypertensive 5,6-diarylpyridazin-3-ones” (1980)
# Tested on: Rattus norvegicus
# Test: Antihypertensive activity in spontaneously hypertensive rats was measured as average blood pressure at 10 mg/kg, p.o. before predose
# Type: functional
# Conditions: route oral
# Method in brief: (§1)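 Spontaneously hypertensive rats aged 12 to 16 weeks, in groups of five with systolic pressure of 170 mmHg or more. Oral dosing as a solution or suspension in 0.25% methylcellulose, 5 mL/kg, with a vehicle control group. Tail-cuff systolic pressure was read predose and 4 and 24 h after each of two doses. Values were compared with predose by Student's t test.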
row,Compound,BP [mmHg]
1,N#Cc1c(-c2ccc(Cl)cc2)c(-c2ccc(Cl)cc2)nn(CCO)c1=O,194
2,CC(=O)c1c(-c2ccc(Cl)cc2)c(-c2ccc(Cl)cc2)nn(CCN=C(C)C)c1=O,210

# Tested on: Rattus norvegicus
# Test: Antihypertensive activity in spontaneously hypertensive rats was measured as average blood pressure at 50 mg/kg, p.o. before predose
# Type: functional
# Conditions: route oral
# Method in brief: as §1
row,Compound,BP [mmHg]
1,N#Cc1c(-c2ccc(Cl)cc2)c(-c2ccc(Cl)cc2)nn(CCO)c1=O,200

# Tested on: Rattus norvegicus
# Test: Antihypertensive activity in spontaneously hypertensive rats was measured as average blood pressure at 50 mg/kg, p.o. after 4 hours of postdose-1
# Type: functional
# Conditions: route oral
# Method in brief: as §1
row,Compound,BP [mmHg]
1,N#Cc1c(-c2ccc(Cl)cc2)c(-c2ccc(Cl)cc2)nn(CCO)c1=O,165

# Tested on: Rattus norvegicus
# Test: Antihypertensive activity in spontaneously hypertensive rats was measured as average blood pressure at 50 mg/kg, p.o. after 4 hours of postdose-2
# Type: functional
# Conditions: route oral
# Method in brief: as §1
row,Compound,BP [mmHg]
1,N#Cc1c(-c2ccc(Cl)cc2)c(-c2ccc(Cl)cc2)nn(CCO)c1=O,156

# Tested on: Rattus norvegicus
# Test: Antihypertensive activity in spontaneously hypertensive rats was measured as average blood pressure at 10 mg/kg, p.o. after 24 hours of postdose-1
# Type: functional
# Conditions: route oral
# Method in brief: as §1
row,Compound,BP [mmHg]
1,N#Cc1c(-c2ccc(Cl)cc2)c(-c2ccc(Cl)cc2)nn(CCO)c1=O,184
2,CC(=O)c1c(-c2ccc(Cl)cc2)c(-c2ccc(Cl)cc2)nn(CCN=C(C)C)c1=O,208

# Tested on: Rattus norvegicus
# Test: Antihypertensive activity in spontaneously hypertensive rats was measured as average blood pressure at 10 mg/kg, p.o. after 24 hours of postdose-2
# Type: functional
# Conditions: route oral
# Method in brief: as §1
row,Compound,BP [mmHg]
1,N#Cc1c(-c2ccc(Cl)cc2)c(-c2ccc(Cl)cc2)nn(CCO)c1=O,180
2,CC(=O)c1c(-c2ccc(Cl)cc2)c(-c2ccc(Cl)cc2)nn(CCN=C(C)C)c1=O,209

# Tested on: Rattus norvegicus
# Test: Antihypertensive activity in spontaneously hypertensive rats was measured as average blood pressure at 10 mg/kg, p.o. after 4 hours of postdose-1.
# Type: functional
# Conditions: route oral
# Method in brief: as §1
row,Compound,BP [mmHg]
1,N#Cc1c(-c2ccc(Cl)cc2)c(-c2ccc(Cl)cc2)nn(CCO)c1=O,181
2,CC(=O)c1c(-c2ccc(Cl)cc2)c(-c2ccc(Cl)cc2)nn(CCN=C(C)C)c1=O,214

# Tested on: Rattus norvegicus
# Test: Antihypertensive activity in spontaneously hypertensive rats was measured as average blood pressure at 10 mg/kg, p.o. after 4 hours of postdose-2
# Type: functional
# Conditions: route oral
# Method in brief: as §1
row,Compound,BP [mmHg]
1,N#Cc1c(-c2ccc(Cl)cc2)c(-c2ccc(Cl)cc2)nn(CCO)c1=O,178
2,CC(=O)c1c(-c2ccc(Cl)cc2)c(-c2ccc(Cl)cc2)nn(CCN=C(C)C)c1=O,205

# Tested on: Rattus norvegicus
# Test: Antihypertensive activity in spontaneously hypertensive rats was measured as average blood pressure at 100 mg/kg, p.o. after 24 hours of postdose-1.
# Type: functional
# Conditions: route oral
# Method in brief: as §1
row,Compound,BP [mmHg]
1,N#Cc1c(-c2ccc(Cl)cc2)c(-c2ccc(Cl)cc2)nn(CCO)c1=O,158
2,CC(=O)c1c(-c2ccc(Cl)cc2)c(-c2ccc(Cl)cc2)nn(CCN=C(C)C)c1=O,158

# Tested on: Rattus norvegicus
# Test: Antihypertensive activity in spontaneously hypertensive rats was measured as average blood pressure at 100 mg/kg, po after 24 hours of postdose-2
# Type: functional
# Conditions: not given
# Method in brief: as §1
row,Compound,BP [mmHg]
1,N#Cc1c(-c2ccc(Cl)cc2)c(-c2ccc(Cl)cc2)nn(CCO)c1=O,152
2,CC(=O)c1c(-c2ccc(Cl)cc2)c(-c2ccc(Cl)cc2)nn(CCN=C(C)C)c1=O,164

# Tested on: Rattus norvegicus
# Test: Antihypertensive activity in spontaneously hypertensive rats was measured as average blood pressure at 25 mg/kg, p.o. after 24 hours of postdose-1
# Type: functional
# Conditions: route oral
# Method in brief: as §1
row,Compound,BP [mmHg]
1,N#Cc1c(-c2ccc(Cl)cc2)c(-c2ccc(Cl)cc2)nn(CCO)c1=O,178

# Tested on: Rattus norvegicus
# Test: Antihypertensive activity in spontaneously hypertensive rats was measured as average blood pressure at 25 mg/kg, p.o. after 24 hours of postdose-2
# Type: functional
# Conditions: route oral
# Method in brief: as §1
row,Compound,BP [mmHg]
1,N#Cc1c(-c2ccc(Cl)cc2)c(-c2ccc(Cl)cc2)nn(CCO)c1=O,180

# Tested on: Rattus norvegicus
# Test: Antihypertensive activity in spontaneously hypertensive rats was measured as average blood pressure at 25 mg/kg, po after 4 hours of postdose-1
# Type: functional
# Conditions: not given
# Method in brief: as §1
row,Compound,BP [mmHg]
1,N#Cc1c(-c2ccc(Cl)cc2)c(-c2ccc(Cl)cc2)nn(CCO)c1=O,168

# Tested on: Rattus norvegicus
# Test: Antihypertensive activity in spontaneously hypertensive rats was measured as average blood pressure at 25 mg/kg, p.o. after 4 hours of postdose-2
# Type: functional
# Conditions: route oral
# Method in brief: as §1
row,Compound,BP [mmHg]
1,N#Cc1c(-c2ccc(Cl)cc2)c(-c2ccc(Cl)cc2)nn(CCO)c1=O,157

# Tested on: Rattus norvegicus
# Test: Antihypertensive activity in spontaneously hypertensive rats was measured as average blood pressure at 25 mg/kg, p.o. before predose
# Type: functional
# Conditions: route oral
# Method in brief: as §1
row,Compound,BP [mmHg]
1,N#Cc1c(-c2ccc(Cl)cc2)c(-c2ccc(Cl)cc2)nn(CCO)c1=O,208

# Tested on: Rattus norvegicus
# Test: Antihypertensive activity in spontaneously hypertensive rats was measured as average blood pressure at 30 mg/kg, p.o. after 24 hours of postdose-1
# Type: functional
# Conditions: route oral
# Method in brief: as §1
row,Compound,BP [mmHg]
1,CC(=O)c1c(-c2ccc(Cl)cc2)c(-c2ccc(Cl)cc2)nn(CCN=C(C)C)c1=O,196

# Tested on: Rattus norvegicus
# Test: Antihypertensive activity in spontaneously hypertensive rats was measured as average blood pressure at 30 mg/kg, p.o. after 24 hours of postdose-2
# Type: functional
# Conditions: route oral
# Method in brief: as §1
row,Compound,BP [mmHg]
1,CC(=O)c1c(-c2ccc(Cl)cc2)c(-c2ccc(Cl)cc2)nn(CCN=C(C)C)c1=O,198

# Tested on: Rattus norvegicus
# Test: Antihypertensive activity in spontaneously hypertensive rats was measured as average blood pressure at 30 mg/kg, po after 4 hours of postdose-1.
# Type: functional
# Conditions: not given
# Method in brief: as §1
row,Compound,BP [mmHg]
1,CC(=O)c1c(-c2ccc(Cl)cc2)c(-c2ccc(Cl)cc2)nn(CCN=C(C)C)c1=O,201

# Tested on: Rattus norvegicus
# Test: Antihypertensive activity in spontaneously hypertensive rats was measured as average blood pressure at 30 mg/kg, p.o. after 4 hours of postdose-2
# Type: functional
# Conditions: route oral
# Method in brief: as §1
row,Compound,BP [mmHg]
1,CC(=O)c1c(-c2ccc(Cl)cc2)c(-c2ccc(Cl)cc2)nn(CCN=C(C)C)c1=O,190

# Tested on: Rattus norvegicus
# Test: Antihypertensive activity in spontaneously hypertensive rats was measured as average blood pressure at 30 mg/kg, p.o. before predose
# Type: functional
# Conditions: route oral
# Method in brief: as §1
row,Compound,BP [mmHg]
1,CC(=O)c1c(-c2ccc(Cl)cc2)c(-c2ccc(Cl)cc2)nn(CCN=C(C)C)c1=O,211

# Tested on: Rattus norvegicus
# Test: Antihypertensive activity in spontaneously hypertensive rats was measured as average blood pressure at 50 mg/kg, p.o. after 24 hours of postdose-1
# Type: functional
# Conditions: route oral
# Method in brief: as §1
row,Compound,BP [mmHg]
1,N#Cc1c(-c2ccc(Cl)cc2)c(-c2ccc(Cl)cc2)nn(CCO)c1=O,171

# Tested on: Rattus norvegicus
# Test: Antihypertensive activity in spontaneously hypertensive rats was measured as average blood pressure at 50 mg/kg, p.o. after 24 hours of postdose-2
# Type: functional
# Conditions: route oral
# Method in brief: as §1
row,Compound,BP [mmHg]
1,N#Cc1c(-c2ccc(Cl)cc2)c(-c2ccc(Cl)cc2)nn(CCO)c1=O,168

# Tested on: Rattus norvegicus
# Test: Antihypertensive activity in spontaneously hypertensive rats was measured as average blood pressure at 100 mg/kg, p.o. after 4 hours of postdose-1
# Type: functional
# Conditions: route oral
# Method in brief: as §1
row,Compound,BP [mmHg]
1,N#Cc1c(-c2ccc(Cl)cc2)c(-c2ccc(Cl)cc2)nn(CCO)c1=O,157

# Tested on: Rattus norvegicus
# Test: Antihypertensive activity in spontaneously hypertensive rats was measured as average blood pressure at 100 mg/kg, p.o. after 4 hours of postdose-1.
# Type: functional
# Conditions: route oral
# Method in brief: as §1
row,Compound,BP [mmHg]
1,CC(=O)c1c(-c2ccc(Cl)cc2)c(-c2ccc(Cl)cc2)nn(CCN=C(C)C)c1=O,203

# Tested on: Rattus norvegicus
# Test: Antihypertensive activity in spontaneously hypertensive rats was measured as average blood pressure at 100 mg/kg, p.o. after 4 hours of postdose-2
# Type: functional
# Conditions: route oral
# Method in brief: as §1
row,Compound,BP [mmHg]
1,N#Cc1c(-c2ccc(Cl)cc2)c(-c2ccc(Cl)cc2)nn(CCO)c1=O,145
2,CC(=O)c1c(-c2ccc(Cl)cc2)c(-c2ccc(Cl)cc2)nn(CCN=C(C)C)c1=O,134

# Tested on: Rattus norvegicus
# Test: Antihypertensive activity in spontaneously hypertensive rats was measured as average blood pressure at 100 mg/kg, p.o. before predose
# Type: functional
# Conditions: route oral
# Method in brief: as §1
row,Compound,BP [mmHg]
1,N#Cc1c(-c2ccc(Cl)cc2)c(-c2ccc(Cl)cc2)nn(CCO)c1=O,200
2,CC(=O)c1c(-c2ccc(Cl)cc2)c(-c2ccc(Cl)cc2)nn(CCN=C(C)C)c1=O,209
